Experimental data of several laboratories.
Lines come from different studies, so protocols differ.
Target: Dual specificity mitogen-activated protein kinase kinase 1 (MAP2K1, Homo sapiens, UniProt Q02750)

The remaining signal of `Cc1ccc(NC(=O)c2ccc(C)c(C(F)(F)F)c2)cc1C#Cc1nn(C2CCC(O)CC2)c2ncnc(N)c12` (stereo not drawn) is reported as 34% (cell-free assay; 10 µM).
The inhibition of `COc1cc2ncnc(Nc3ccc(Oc4ccccc4)c(C)c3C)c2cc1OC` is reported as 1% (enzyme activity; inhibitor; 1 µM).
`CCN(CC)CCNC(=O)c1c(C)[nH]c(/C=C2\C(=O)Nc3ccc(F)cc32)c1C` gave a remaining activity of 79% (enzyme activity; inhibitor; 0.1 µM).
`Nc1nc(NC2CCCCC2)sc1C(=O)c1ccccc1` gave a remaining activity of 68% (enzyme activity; inhibitor; 10 µM).
`CNC(=O)c1cc(Oc2ccc(NC(=O)Nc3ccc(Cl)c(C(F)(F)F)c3)cc2)ccn1` has an inhibition of 2% (enzyme activity; inhibitor; 10 µM).
`CC(C)(O)[C@H]1CC[C@H](Nc2ccc3ncc(-c4cccc(C(F)(F)F)c4)n3n2)CC1` gave a remaining activity of 79.5% (enzyme activity; inhibitor; 1 µM).
`CC(C)(C)c1nc(-c2cccc(NS(=O)(=O)c3c(F)cccc3F)c2F)c(-c2ccnc(N)n2)s1` gave a remaining activity of 94% (enzyme activity; inhibitor; radiometric; 1 µM).
`C=CC(=O)Nc1cc(Nc2nccc(Nc3cc(Cl)c(F)cc3C(C)(C)O)n2)c(OC)cc1N1CC[C@@H](N(C)C)C1` has an inhibition of 21% (enzyme activity; inhibitor; 1 µM).
`CSc1cccnc1N1CCN(Cc2nc3ccccc3[nH]2)CC1` has a remaining binding of 79% (cell-free assay; competition with immobilised ligand; 1 µM).
`Cn1cnc(Br)c1C1=CN(c2ncnc3[nH]cnc23)CCS1` has an inhibition of 17.1% (enzyme activity; inhibitor; radiometric; 50 nM).
For `Cc1ccc(Nc2nccc(N(C)c3ccc4c(C)n(C)nc4c3)n2)cc1S(N)(=O)=O`, the inhibition was -5% (enzyme activity; inhibitor; 0.3 µM).
`Oc1cccc(-c2nc(N3CCOCC3)c3oc4ncccc4c3n2)c1` has a remaining activity of 105% (enzyme activity; inhibitor; 10 µM).
The inhibition of `O=C(CSc1nc2nccnc2c(=O)n1CCc1ccccc1)Nc1nccs1` is reported as -2% (enzyme activity; inhibitor; 10 µM).
For `CN(C)C1CCN(CC#Cc2nn(C3CCCC3)c3nc(NCc4ccccc4)ncc23)C1` (stereo not drawn), the inhibition was 13% (enzyme activity; inhibitor; FRET; 10 µM).
`O=C1NC(=O)c2cc(Nc3ccc(F)cc3)c(Nc3ccc(F)cc3)cc21` gave a remaining signal of 103% (cell-free assay; 0.5 µM).
With `CNCc1ccc(-c2cc(-c3nc(-c4ccc(S(=O)(=O)C(C)C)cc4)cnc3N)on2)cc1` the inhibition was 6% (enzyme activity; inhibitor; 2 µM).
For `FC(F)c1nc2ccccc2n1-c1nc(N2CCOCC2)nc(N2CCOCC2)n1`, the remaining activity was 83% (enzyme activity; inhibitor; 10 µM).
For `Nc1nc(Nc2ccccc2)sc1C(=O)c1c(F)cccc1F`, the remaining activity was 96% (enzyme activity; inhibitor; 10 µM).
`CS(=O)(=O)N1CCCC(NC(=O)[C@H](CCC2CCCCC2)NC(=O)c2ccc(CNC(=O)c3cnc4ccccn34)cc2)C1` (stereo partly drawn) has a remaining binding of 100% (cell-free assay; competition with immobilised ligand; 0.1 µM).
The activity vs control of `Cc1ccc(C(=O)NCc2ccsc2)cc1C#Cc1cn(C(C)C)c2ncnc(N)c12` is reported as 93% (enzyme activity; inhibitor; 1 µM).
With `CCCS(=O)(=O)Nc1ccc(F)c(C(=O)c2c[nH]c3ncc(-c4ccc(Cl)cc4)cc23)c1F` the inhibition was < 10% (enzyme activity; inhibitor; 1 µM).
The remaining signal of `COc1cccc(-c2cc(=O)c3ccccc3o2)c1N` is reported as 69.1% (cell-free assay; 0.5 µM).
With `Nc1cnc(N2CCc3cc(S(=O)(=O)Nc4c(F)cc(Cl)cc4F)cc(N4CCCC4=O)c32)nc1` the remaining binding was 100% (cell-free assay; competition with immobilised ligand; 1 µM).
With `COc1cc(Cl)c(C(=O)N[C@@H](CN[C@H]2CC[C@@H](N)CC2)Cc2ccc(C#N)cc2)cc1-c1ccc(CN[C@H](C)c2ccc(C)cc2)o1` the remaining activity was 98% (enzyme activity; inhibitor; 1 µM).
`FC(F)(F)Oc1cccc(-c2cnc3ccc(-c4ccncc4)nn23)c1` has an activity vs control of 79% (enzyme activity; inhibitor; radiometric; 1 µM).
`O=C(O)[C@@H]1[C@@H](Cn2nnc3ccccc3c2=O)CC[C@H]1C(=O)c1ccc(OCCC2CCOCC2)cc1` has a remaining binding of 81% (cell-free assay; competition with immobilised ligand; 1 µM).
For `CCN(CC)CCNC(=O)c1c(C)[nH]c(/C=C2\C(=O)Nc3ccc(F)cc32)c1C`, the inhibition was 76% (enzyme activity; inhibitor; 10 µM).
The remaining binding of `CC(C)CC(=O)N1CCc2nc(-c3ccc(Br)cc3)nc(N(C)Cc3ccccc3)c2C1` is reported as 100% (cell-free assay; competition with immobilised ligand; 0.1 µM).
`CN1CC(Oc2cnc(C#N)cc2-c2ccn3nc(NC(=O)C4CC4)cc3c2)C1` gave an inhibition of 13% (enzyme activity; inhibitor; 1 µM).
For `Cc1[nH]c(/C=C2\C(=O)Nc3ccc(F)cc32)c(C)c1C(=O)N[C@H]1CCN(C(=O)N(C)C)C1`, the remaining activity was 94% (enzyme activity; inhibitor; 0.1 µM).
The remaining binding of `CCCOc1ccc([C@H]2[C@H](C(=O)O)[C@@H](c3ccc4c(c3)OCO4)CN2CC(=O)Nc2c(CC)cccc2CC)cc1` is reported as 66% (cell-free assay; competition with immobilised ligand; 1 µM).
For `O=C(Nc1cnn(-c2csc(C(=O)NC3COC3)c2)c1)Nc1c(F)cccc1Cl`, the remaining activity was 107% (enzyme activity; inhibitor; 5 µM).
For `CN([C@@H]1CCc2c(CC(=O)O)c3cc(S(C)(=O)=O)ccc3n2C1)S(=O)(=O)c1ccc(F)cc1`, the remaining binding was 98% (cell-free assay; competition with immobilised ligand; 1 µM).
`COc1cc(/C=C/C(=O)CC(=O)/C=C/c2ccc(O)c(OC)c2)ccc1O` has an activity vs control of 93% (enzyme activity; inhibitor; 1 µM).
The remaining binding of `O=C(NCc1ncc(C(F)(F)F)cc1Cl)c1ccc2c(c1)C1(CCS(=O)(=O)CC1)[C@H](C1CC1)N2S(=O)(=O)c1ccc(F)cc1` is reported as 98% (cell-free assay; competition with immobilised ligand; 1 µM).
With `Cc1ccc(NC(=O)c2ccc(CN3CCN(C)CC3)cc2)cc1Nc1nc(-c2cccnc2)cs1` the remaining signal was 111% (cell-free assay; 0.5 µM).
